# Results from ChEMBL document CHEMBL5724801, “EUbOPEN Chemogenomics Library - Multiplex” (2024).
# “And” between values parts separate entries of the source, which are not always exact repeats. Equal values may be shown once.
# Assays:
# HEK-293T = experiment: Multiplex assay against HEK293T; format: toxicity, cell-based; conditions: human
# How it was run: (§1)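 Live cells were stained at seeding with Hoechst33342, BioTracker Green Microtubule Cytoskeleton Dye, MitoTracker Red and Annexin V Alexa Fluor 680. Following compound addition, they were imaged on a CQ1 microscope at 37°C and 5% CO2 and gated by CellPathfinder machine learning into Hoechst high-intensity objects or normal cells, with normal cells split into healthy, pyknosed or fragmented nuclei and pyknosed cells into mitotic or apoptotic. Tubulin, mitochondrial-mass and membrane-permeability phenotypes are per cents of healthy-nucleus cells.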
# U2OS = experiment: Multiplex assay against U2OS; format: toxicity, cell-based; conditions: human; how it was run: as §1
# [1] = 12 h, 1 µM, compound concentration 1 uM
# [2] = 12 h, 10 µM, compound concentration 10 uM
# [3] = 24 h, 1 µM, compound concentration 1 uM
# [4] = 24 h, 10 µM, compound concentration 10 uM
# [5] = 48 h, 1 µM, compound concentration 1 uM
# [6] = 48 h, 10 µM, compound concentration 10 uM
structure (smiles),measurement,setting,value
COc1cc2nc(N3CCN(C(=O)c4ccco4)CC3)nc(N)c2cc1OC.Cl [PRAZOSIN HYDROCHLORIDE],Population Apoptotic (%),HEK-293T; [1],32% and 56%
same,Population Fragmented Nuclei (%),HEK-293T; [1],10% and 6%
same,Population Healthy Nuclei (%),HEK-293T; [1],77%
same,Population Hoechst High Intensity Objects (%),HEK-293T; [1],6%
same,Population Membrane Permeable-Phenotype (%),HEK-293T; [1],0%
same,Population Mitochondria Different-Phenotype (%),HEK-293T; [1],35% and 66%
same,Population Mitotic Cells (%),HEK-293T; [1],67% and 43%
same,Population Normal (%),HEK-293T; [1],93%
same,Population Pyknosed Nuclei (%),HEK-293T; [1],11% and 16%
same,Population Tubulin-Different-Phenotype (%),HEK-293T; [1],23% and 22%
same,Total Cell Count,HEK-293T; [1],448 and 290
same,Population Apoptotic (%),HEK-293T; [2],38% and 55%
same,Population Fragmented Nuclei (%),HEK-293T; [2],9% and 5%
same,Population Healthy Nuclei (%),HEK-293T; [2],75% and 77%
same,Population Hoechst High Intensity Objects (%),HEK-293T; [2],10% and 9%
same,Population Membrane Permeable-Phenotype (%),HEK-293T; [2],0%
same,Population Mitochondria Different-Phenotype (%),HEK-293T; [2],62% and 61%
same,Population Mitotic Cells (%),HEK-293T; [2],61% and 44%
same,Population Normal (%),HEK-293T; [2],89% and 90%
same,Population Pyknosed Nuclei (%),HEK-293T; [2],14% and 16%
same,Population Tubulin-Different-Phenotype (%),HEK-293T; [2],45% and 25%
same,Total Cell Count,HEK-293T; [2],348 and 404
same,Population Apoptotic (%),HEK-293T; [3],38% and 51%
same,Population Fragmented Nuclei (%),HEK-293T; [3],9%
same,Population Healthy Nuclei (%),HEK-293T; [3],82% and 80%
same,Population Hoechst High Intensity Objects (%),HEK-293T; [3],3% and 5%
same,Population Membrane Permeable-Phenotype (%),HEK-293T; [3],0%
same,Population Mitochondria Different-Phenotype (%),HEK-293T; [3],25% and 45%
same,Population Mitotic Cells (%),HEK-293T; [3],61% and 48%
same,Population Normal (%),HEK-293T; [3],96% and 94%
same,Population Pyknosed Nuclei (%),HEK-293T; [3],7% and 10%
same,Population Tubulin-Different-Phenotype (%),HEK-293T; [3],10% and 16%
same,Total Cell Count,HEK-293T; [3],660 and 364
same,Population Apoptotic (%),HEK-293T; [4],50% and 54%
same,Population Fragmented Nuclei (%),HEK-293T; [4],12% and 11%
same,Population Healthy Nuclei (%),HEK-293T; [4],77% and 78%
same,Population Hoechst High Intensity Objects (%),HEK-293T; [4],5%
same,Population Membrane Permeable-Phenotype (%),HEK-293T; [4],0% and 1%
same,Population Mitochondria Different-Phenotype (%),HEK-293T; [4],40% and 42%
same,Population Mitotic Cells (%),HEK-293T; [4],50% and 45%
same,Population Normal (%),HEK-293T; [4],94%
same,Population Pyknosed Nuclei (%),HEK-293T; [4],9% and 10%
same,Population Tubulin-Different-Phenotype (%),HEK-293T; [4],32% and 20%
same,Total Cell Count,HEK-293T; [4],463 and 534
same,Population Apoptotic (%),HEK-293T; [5],36% and 38%
same,Population Fragmented Nuclei (%),HEK-293T; [5],17% and 16%
same,Population Healthy Nuclei (%),HEK-293T; [5],76%
same,Population Hoechst High Intensity Objects (%),HEK-293T; [5],1% and 2%
same,Population Membrane Permeable-Phenotype (%),HEK-293T; [5],1% and 0%
same,Population Mitochondria Different-Phenotype (%),HEK-293T; [5],16% and 23%
same,Population Mitotic Cells (%),HEK-293T; [5],63% and 61%
same,Population Normal (%),HEK-293T; [5],98% and 97%
same,Population Pyknosed Nuclei (%),HEK-293T; [5],5% and 6%
same,Population Tubulin-Different-Phenotype (%),HEK-293T; [5],8% and 9%
same,Total Cell Count,HEK-293T; [5],1114 and 636
same,Population Apoptotic (%),HEK-293T; [6],33% and 23%
same,Population Fragmented Nuclei (%),HEK-293T; [6],17% and 14%
same,Population Healthy Nuclei (%),HEK-293T; [6],75% and 78%
same,Population Hoechst High Intensity Objects (%),HEK-293T; [6],4%
same,Population Membrane Permeable-Phenotype (%),HEK-293T; [6],2% and 1%
same,Population Mitochondria Different-Phenotype (%),HEK-293T; [6],32% and 21%
same,Population Mitotic Cells (%),HEK-293T; [6],66% and 76%
same,Population Normal (%),HEK-293T; [6],95%
same,Population Pyknosed Nuclei (%),HEK-293T; [6],7%
same,Population Tubulin-Different-Phenotype (%),HEK-293T; [6],17% and 11%
same,Total Cell Count,HEK-293T; [6],693 and 778
same,Population Apoptotic (%),U2OS; [1],88% and 94%
same,Population Fragmented Nuclei (%),U2OS; [1],21% and 18%
same,Population Healthy Nuclei (%),U2OS; [1],70% and 69%
same,Population Hoechst High Intensity Objects (%),U2OS; [1],2% and 1%
same,Population Membrane Permeable-Phenotype (%),U2OS; [1],4% and 5%
same,Population Mitochondria Different-Phenotype (%),U2OS; [1],2% and 7%
same,Population Mitotic Cells (%),U2OS; [1],11% and 5%
same,Population Normal (%),U2OS; [1],97% and 98%
same,Population Pyknosed Nuclei (%),U2OS; [1],7% and 12%
same,Population Tubulin-Different-Phenotype (%),U2OS; [1],1% and 8%
same,Total Cell Count,U2OS; [1],235 and 159
same,Population Apoptotic (%),U2OS; [2],86% and 72%
same,Population Fragmented Nuclei (%),U2OS; [2],25% and 15%
same,Population Healthy Nuclei (%),U2OS; [2],67% and 74%
same,Population Hoechst High Intensity Objects (%),U2OS; [2],3% and 0%
same,Population Membrane Permeable-Phenotype (%),U2OS; [2],12% and 4%
same,Population Mitochondria Different-Phenotype (%),U2OS; [2],2% and 5%
same,Population Mitotic Cells (%),U2OS; [2],13% and 27%
same,Population Normal (%),U2OS; [2],96% and 99%
same,Population Pyknosed Nuclei (%),U2OS; [2],7% and 9%
same,Population Tubulin-Different-Phenotype (%),U2OS; [2],6% and 7%
same,Total Cell Count,U2OS; [2],216 and 114
same,Population Apoptotic (%),U2OS; [3],95% and 100%
same,Population Fragmented Nuclei (%),U2OS; [3],22% and 15%
same,Population Healthy Nuclei (%),U2OS; [3],69% and 74%
same,Population Hoechst High Intensity Objects (%),U2OS; [3],1% and 0%
same,Population Membrane Permeable-Phenotype (%),U2OS; [3],8% and 10%
same,Population Mitochondria Different-Phenotype (%),U2OS; [3],2% and 5%
same,Population Mitotic Cells (%),U2OS; [3],4% and 0%
same,Population Normal (%),U2OS; [3],98% and 100%
same,Population Pyknosed Nuclei (%),U2OS; [3],7% and 10%
same,Population Tubulin-Different-Phenotype (%),U2OS; [3],4% and 9%
same,Total Cell Count,U2OS; [3],273 and 188
